Measured values: ChEMBL document CHEMBL4138258 (ACS Med Chem Lett, 2017)

Key:
Cannabinoid receptor 2 [1] = target: T1, Cannabinoid receptor 2 (Homo sapiens, UniProt P34972); assay: Agonist activity at recombinant human CB2 receptor expressed in HEK293 cells assessed as increase in beta arrestin recruitment measured after 2 to 3 hrs by PathHunter assay relative to CP55940; format: functional, cell-based
Cannabinoid receptor 2 [2] = target: T1, Cannabinoid receptor 2; assay: Agonist activity at recombinant human CB2 receptor expressed in HEK293 cells assessed as increase in beta arrestin recruitment measured after 2 to 3 hrs by PathHunter assay; format: functional, cell-based
Cannabinoid receptor 1 [3] = target: T2, Cannabinoid receptor 1 (Homo sapiens, UniProt P21554); assay: Agonist activity at recombinant human CB1 receptor expressed in HEK293 cells assessed as increase in beta arrestin recruitment measured after 2 to 3 hrs by PathHunter assay; format: functional, cell-based
[4] = Half life in rat liver microsomes; format: ADME, microsome
Cannabinoid receptor 2 [5] = target: T3, Cannabinoid receptor 2 (Rattus norvegicus, UniProt Q9QZN9); assay: Agonist activity at recombinant rat CB2 receptor expressed in HEK293 cells assessed as increase in beta arrestin recruitment measured after 2 to 3 hrs by PathHunter assay; format: functional, cell-based
T3 sequence (Q9QZN9 whole entry): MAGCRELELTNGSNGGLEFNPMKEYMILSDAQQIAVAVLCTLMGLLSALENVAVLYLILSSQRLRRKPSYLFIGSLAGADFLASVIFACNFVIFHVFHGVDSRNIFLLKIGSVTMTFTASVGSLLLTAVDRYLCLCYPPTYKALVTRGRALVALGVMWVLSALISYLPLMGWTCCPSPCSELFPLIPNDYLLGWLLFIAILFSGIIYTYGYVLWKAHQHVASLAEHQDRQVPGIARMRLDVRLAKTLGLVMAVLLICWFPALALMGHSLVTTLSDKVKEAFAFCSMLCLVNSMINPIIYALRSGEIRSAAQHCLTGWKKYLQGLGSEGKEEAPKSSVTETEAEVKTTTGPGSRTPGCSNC

[6] = target: T4, Cannabinoid receptor 2 (Rattus norvegicus) (UniProt Q9QZN9); assay: Agonist activity at recombinant rat CB2 receptor expressed in HEK293 cells assessed as increase in beta arrestin recruitment measured after 2 to 3 hrs by PathHunter assay relative to CP55940; format: functional, cell-based
T4 sequence (whole entry): T3 sequence (Q9QZN9 whole entry)
Method in brief: (§1)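 Beta-arrestin recruitment EC50 is the mean of three or more independent experiments (logSD < 0.4). Intrinsic activity (Emax) is expressed relative to CP-55,940 set at 100.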

Cannabinoid receptor 1 [7] = target: Cannabinoid receptor 1 (Rattus norvegicus, UniProt P20272); assay: Agonist activity at recombinant rat CB1 receptor expressed in HEK293 cells assessed as increase in beta arrestin recruitment measured after 2 to 3 hrs by PathHunter assay; format: functional, cell-based
[8] = Half life in human liver microsomes; format: ADME, microsome
[9] = Half life in mouse liver microsomes; format: ADME, microsome
Rattus norvegicus [10] = assay: Toxicity in Sprague-Dawley rat assessed as decrease in core body temperature at 0.3 mg/kg, po measured after 60 mins by rectal probe method; format: organism-based; settings: in vivo, 1 h
Cannabinoid receptor 1 [11] = target: T2, Cannabinoid receptor 1; assay: Agonist activity at recombinant human CB1 receptor expressed in HEK293 cells assessed as increase in beta arrestin recruitment measured after 2 to 3 hrs by PathHunter assay relative to CP55940; format: functional, cell-based; method in brief: as §1
[12] = target: Cannabinoid receptor 1 (Rattus norvegicus) (UniProt P20272); assay: Agonist activity at recombinant rat CB1 receptor expressed in HEK293 cells assessed as increase in beta arrestin recruitment measured after 2 to 3 hrs by PathHunter assay relative to CP55940; format: functional, cell-based; method in brief: as §1
[13] = target: T4, Cannabinoid receptor 2 (Rattus norvegicus); assay: Induction of recombinant HA-tagged rat CB2 receptor internalization expressed in CHOK1 cells at 10 uM measured after 1 hr by time-resolved flow cytometry relative to CP55940; format: functional, cell-based
[14] = Ratio of drug level in brain to plasma in Sprague-Dawley rat at 3 mg/kg, po measured after 2 hrs; format: ADME, organism-based; settings: brain and plasma, read-out: BPR
Rattus norvegicus [15] = assay: Toxicity in Sprague-Dawley rat assessed as change in body temperature up to 100 mg/kg, po; format: organism-based; settings: in vivo
Rattus norvegicus [16] = assay: Toxicity in Sprague-Dawley rat assessed as effect on locomotor activity up to 100 mg/kg, po; format: organism-based; settings: in vivo

T1 sequence (P34972 whole entry): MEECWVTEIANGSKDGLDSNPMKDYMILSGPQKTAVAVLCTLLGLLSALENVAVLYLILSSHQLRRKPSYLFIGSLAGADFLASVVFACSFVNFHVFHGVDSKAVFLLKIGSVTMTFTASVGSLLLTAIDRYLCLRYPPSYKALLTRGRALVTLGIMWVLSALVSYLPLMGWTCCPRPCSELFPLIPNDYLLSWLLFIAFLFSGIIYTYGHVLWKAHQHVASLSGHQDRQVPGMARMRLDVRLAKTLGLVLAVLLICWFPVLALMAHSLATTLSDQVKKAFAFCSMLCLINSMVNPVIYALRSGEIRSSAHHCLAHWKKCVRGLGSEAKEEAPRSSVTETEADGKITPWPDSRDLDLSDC
Sequence of Cannabinoid receptor 1 (Rattus norvegicus, UniProt P20272) (P20272 whole entry): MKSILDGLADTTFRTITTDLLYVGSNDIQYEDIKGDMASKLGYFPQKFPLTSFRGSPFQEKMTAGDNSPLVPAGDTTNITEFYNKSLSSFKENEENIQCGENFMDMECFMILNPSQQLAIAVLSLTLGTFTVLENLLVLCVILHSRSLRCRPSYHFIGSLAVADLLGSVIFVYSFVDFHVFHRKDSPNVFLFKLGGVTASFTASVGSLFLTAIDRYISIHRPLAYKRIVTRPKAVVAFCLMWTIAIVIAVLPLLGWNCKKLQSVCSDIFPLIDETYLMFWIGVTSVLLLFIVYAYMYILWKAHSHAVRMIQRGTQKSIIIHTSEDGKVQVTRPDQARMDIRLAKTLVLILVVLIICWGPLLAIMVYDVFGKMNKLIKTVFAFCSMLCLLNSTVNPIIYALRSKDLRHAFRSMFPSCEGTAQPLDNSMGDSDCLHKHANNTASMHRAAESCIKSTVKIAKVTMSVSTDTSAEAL
T2 sequence (P21554 whole entry): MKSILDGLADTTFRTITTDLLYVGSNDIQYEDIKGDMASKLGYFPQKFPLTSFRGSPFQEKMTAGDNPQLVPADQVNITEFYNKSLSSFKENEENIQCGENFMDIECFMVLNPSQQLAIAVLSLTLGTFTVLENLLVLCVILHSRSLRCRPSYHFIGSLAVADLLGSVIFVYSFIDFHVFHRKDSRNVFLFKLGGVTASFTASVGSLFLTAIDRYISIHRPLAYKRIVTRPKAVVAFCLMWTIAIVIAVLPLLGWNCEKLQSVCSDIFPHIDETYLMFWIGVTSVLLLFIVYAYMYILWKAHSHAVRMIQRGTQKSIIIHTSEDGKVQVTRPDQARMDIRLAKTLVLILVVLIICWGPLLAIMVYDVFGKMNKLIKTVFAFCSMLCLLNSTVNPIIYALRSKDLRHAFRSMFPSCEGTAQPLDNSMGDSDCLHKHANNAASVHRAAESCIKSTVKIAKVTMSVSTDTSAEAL
Sequence of Cannabinoid receptor 1 (Rattus norvegicus) (P20272 whole entry): as the sequence (P20272 whole entry) above

Structure (SMILES) | Emax (Cannabinoid receptor 2 [1]) | EC50 (Cannabinoid receptor 2 [2]) | EC50 (Cannabinoid receptor 1 [3]) | half-life [4] | EC50 (Cannabinoid receptor 2 [5]) | Emax [6] | EC50 (Cannabinoid receptor 1 [7]) | half-life [8] | half-life [9] | Activity (Rattus norvegicus [10]) | Emax (Cannabinoid receptor 1 [11]) | Emax [12] | Activity [13] | Kp at 2 h [14] | Activity (Rattus norvegicus [15]) | Activity (Rattus norvegicus [16])
CC(C)(C)[C@H](CO)NC(=O)c1nn(-c2cnccn2)c2c1C[C@@H]1C[C@H]21 | 78% | 560 nM | > 10000 nM |  |  |  |  |  |  |  |  |  |  |  |  | 
O=C(N[C@H](CO)C(F)(F)F)c1nn(-c2c[n+]([O-])ccn2)c2c1C[C@@H]1C[C@H]21 | 98% | 280 nM | > 10000 nM | > 1 h | 530 nM | 85% | > 10000 nM | > 1 h |  |  |  |  |  |  |  | 
O=C(N[C@@H](CO)C(F)(F)F)c1nn(-c2c[n+]([O-])ccn2)c2c1C[C@@H]1C[C@H]21 | 119% | 17.2 nM | > 10000 nM | > 1 h | 35 nM | 107% | > 10000 nM | > 1 h |  |  |  |  |  |  |  | 
CC(C)(CO)NC(=O)c1nn(-c2cnccn2)c2c1C[C@H]1C[C@@H]21 |  |  |  | > 1 h |  | 85% |  | > 1 h | > 1 h |  |  |  |  |  |  | 
CCCCCCC(C)(C)c1ccc([C@@H]2C[C@H](O)CC[C@H]2CCCO)c(O)c1 [CP-55940] |  |  |  |  |  |  |  |  |  | Toxic |  |  |  |  |  | 
O=C(NC1(C(F)(F)F)CC1)c1nn(-c2c[n+]([O-])ccn2)c2c1C[C@@H]1C[C@H]21 |  |  | > 10000 nM | > 1 h | 14.5 nM | 103% | > 10000 nM | > 1 h |  |  |  |  |  |  |  | 
O=C(NC1(CO)CCCC1)c1nn(-c2c[n+]([O-])ccn2)c2c1C[C@@H]1C[C@H]21 | 112% | 5.6 nM | > 10000 nM | > 1 h | 6.8 nM | 106% | > 10000 nM | > 1 h |  |  |  |  |  |  |  | 
CC(C)(C)[C@@H](CO)NC(=O)c1nn(-c2cnccn2)c2c1C[C@H]1C[C@@H]21 | 104% | 26 nM | > 10000 nM | 0.633 h | 21 nM | 78% | > 10000 nM | > 1 h | 0.15 h |  |  |  |  |  |  | 
O=C(NC1(C(F)(F)F)CCC1)c1nn(-c2c[n+]([O-])ccn2)c2c1C[C@@H]1C[C@H]21 | 115% | 1.2 nM | > 10000 nM | > 1 h | 1.6 nM | 106% | > 10000 nM | > 1 h |  |  |  |  |  |  |  | 
CC(C)(C)[C@@H](CF)NC(=O)c1nn(-c2c[n+]([O-])ccn2)c2c1C[C@@H]1C[C@H]21 | 107% | 1.2 nM | 1100 nM | > 1 h | 1.5 nM | 97% | 840 nM | > 1 h |  |  | 105% | 107% |  |  |  | 
O=C(N[C@H](CO)c1ccccc1)c1nn(-c2c[n+]([O-])ccn2)c2c1C[C@@H]1C[C@H]21 | 96% |  | > 10000 nM | > 1 h | 60 nM | 72% | > 10000 nM | > 1 h |  |  |  |  |  |  |  | 
CC(C)[C@@H](CO)NC(=O)c1nn(-c2c[n+]([O-])ccn2)c2c1C[C@@H]1C[C@H]21 | 103% | 46 nM | > 10000 nM | > 1 h | 55 nM | 88% | > 10000 nM | > 1 h |  |  |  |  |  |  |  | 
CC1(NC(=O)c2nn(-c3c[n+]([O-])ccn3)c3c2C[C@@H]2C[C@H]32)CC1 | 102% | 91 nM | > 10000 nM |  | 290 nM | 81% | > 10000 nM |  |  |  |  |  |  |  |  | 
CC(C)(CO)NC(=O)c1nn(-c2ccc(F)cc2F)c2c1C[C@H]1C[C@@H]21 |  |  |  |  |  | 46% |  |  |  |  |  |  | 68% |  |  | 
CC(C)[C@@H](CF)NC(=O)c1nn(-c2c[n+]([O-])ccn2)c2c1C[C@@H]1C[C@H]21 | 98% | 3.8 nM | 6100 nM | > 1 h | 6.4 nM | 87% | 2700 nM | > 1 h |  |  | 96% | 74% |  |  |  | 
CC(C)(C)[C@@H](CO)NC(=O)c1nn(-c2cnccn2)c2c1C[C@@H]1C[C@H]21 | 107% | 59 nM | > 10000 nM | > 1 h | 53 nM | 95% | > 10000 nM | > 1 h | 0.4 h |  |  |  |  | 0.1 |  | 
CC(C)(NC(=O)c1nn(-c2c[n+]([O-])ccn2)c2c1C[C@@H]1C[C@H]21)C(F)(F)F | 108% | 2.3 nM | > 10000 nM | > 1 h | 6.3 nM | 98% | > 10000 nM | > 1 h |  |  |  |  |  | 0.83 | Non-Toxic | Non-Toxic
